Assay outcomes as filed in PubChem BioAssay.
FGF22 binding: binders of recombinant human FGF22 by thermal shift; Q9HCT0; SYPRO orange fluorescence; percent of sucrose octasulfate shift, DMSO zero; activity (Tm shift, normalised), % at 9.99 µM; 340,000 tested, 1.5% active; AID 651658;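 active means mean Tm shift, scaled 0 neutral to 100 positive control, at about 1.3% or above, every replicate too, limit read from the data; inconclusive means no clear call, values can overlap the other calls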
E-selectin induc: induces E-selectin expression in human endothelial cells; P16581; HUVEC E-selectin immunofluorescence imaging; normalized: neutral wells 0, TNF-alpha wells 100; activation, % at 7.58 µM; 260,000 tested, 0.37% active; AID 686992;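 active means mean E-selectin-positive cell signal at least 10% of the positive control, reached in at least 60% of replicates, without over 20% cell loss; inconclusive means no rule given, readout overlaps actives, possibly toxicity-flagged; inactive means the rest, including those meeting only one limit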
Target sequence (P16581 whole entry, looked up): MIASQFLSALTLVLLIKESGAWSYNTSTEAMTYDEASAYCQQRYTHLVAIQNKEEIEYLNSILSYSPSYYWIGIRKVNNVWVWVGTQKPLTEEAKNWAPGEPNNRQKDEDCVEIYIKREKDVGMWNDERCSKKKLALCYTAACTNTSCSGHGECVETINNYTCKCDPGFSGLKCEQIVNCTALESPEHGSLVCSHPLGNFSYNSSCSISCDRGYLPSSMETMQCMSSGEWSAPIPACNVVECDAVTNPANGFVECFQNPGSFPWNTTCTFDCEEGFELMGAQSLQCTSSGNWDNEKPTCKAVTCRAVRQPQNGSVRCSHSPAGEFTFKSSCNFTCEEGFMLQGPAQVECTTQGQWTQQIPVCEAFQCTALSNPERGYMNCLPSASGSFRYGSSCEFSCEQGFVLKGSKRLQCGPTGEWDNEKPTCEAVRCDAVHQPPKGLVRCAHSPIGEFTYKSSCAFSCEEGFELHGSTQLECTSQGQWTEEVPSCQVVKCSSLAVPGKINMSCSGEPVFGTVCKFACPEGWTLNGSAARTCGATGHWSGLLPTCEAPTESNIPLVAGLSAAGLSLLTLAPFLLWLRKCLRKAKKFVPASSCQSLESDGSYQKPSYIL
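assay system = HUVEC, human umbilical vein endothelial cells | input = 3,000 HUVEC seeded per well | medium = EGM-2 growth medium on 0.1% gelatin-coated wells | dosing = one compound dose added by pin transfer | signal = immunofluorescence imaging | read-out basis = % PE-positive cells | control set = TNF-alpha, DMSO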
SIRT5 block: inhibitors of human sirtuin-5 desuccinylase; 330,000 tested, 1.1% active; inhibition, % at 15 µM; AID 652115; Q9NXA8; Purified SirT5, succinyl-peptide AMC, trypsin-coupled fluorescence; in the data active means inhibition above about 15%; inconclusive means no clear call, values can overlap the other calls
FN deposit inh: fibronectin deposition inhibition. AH1F fibroblasts, Alexa488-fibronectin deposition fluorescence, overnight. inhibition, % at 12.6 µM. 350,000 tested, 0.086% active. AID 743247;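 active means mean inhibition across replicates of 30% or more, regardless of how many single replicates reach that level; inconclusive means mean under 30% yet at least half of replicates reach 30%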;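 further: positive control wells lacked labelled fibronectin entirely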
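Measured by – fluorescence 485/525 nm · System – AH1F fibroblast monolayer, labelled fibronectin deposition · Amount – 10000 cells per well · Buffer or medium – serum-reduced DMEM (2% serum) · Doses – single dose, pinned · Also added – fluorescent fibronectin at 24 nM final · Schedule – 1 h cell attachment, overnight exposure to compound and label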
rRNA inh HTS: inhibitors of bacterial rRNA selective over humanized ribosomes; E. coli WT GFP vs humanized-ribosome RFP mutants, fluorescence, 24 h; active compounds read low; DMSO median 0, no signal -100; GFP signal change (wild-type ribosome), % (no concentration beside the values); 350,000 tested, 1.6% active; AID 720706;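 active means significant combined selectivity score with lowered wild-type GFP, culture density cut under 30%, mutant RFP and density less affected; inactive means any of these conditions unmet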
Statin myotox sup: suppressors of simvastatin-induced myotoxicity in C2C12 myotubes. ATP luminescence, 48 h; scaled: DMSO 0, geranylgeraniol control 100. 330,000 tested, 0.78% active. rescue of ATP level, % at 7.49 µM;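 active means mean ATP rescue above about 67%, or every replicate alone reaching that limit, limit read from the data, passing the limit was not always enough; inconclusive means no clear call, values can overlap the other calls; inactive means mean under the limit and some replicate under it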;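 further: myotubes were challenged with 10 µM simvastatin during compound exposure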
AID977621: growth inhibition of wild-type GFP E. coli, dose response, H69 mutant RFP, cherry-pick | shares compounds with rRNA inh HTS | E. coli wild-type GFP strain growth, fluorescence, 24 h | activity change, negative = inhibition at 50 µM | 1,900 tested, under 10 active | AID 977621;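 active means Wild-type ribosome reporter drop at least double the humanized mutant ribosome reporter drop, growth loss under a set limit; inconclusive means no clear call, values can overlap the other calls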;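 further: wild-type GFP and H69 mutant RFP strains grown together 50/50 in each well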
AID977628: E. coli growth inhibition, wild-type GFP versus h24 humanized RFP strain, dose response, h24 mutant RFP vs wild-type GFP, cherry-pick. shares compounds with rRNA inh HTS. E. coli WT GFP strain growth, fluorescence, 24 h. activity change, negative = inhibition at 50 µM. 1,900 tested, under 10 active;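 active means compound lowering the normal-ribosome reporter at least twice as much as the humanized-ribosome reporter, growth loss under a set limit; inconclusive means no clear call, values can overlap the other calls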;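 further: wild-type GFP and h24 humanized RFP strains co-cultured 1 to 1 per well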
An asterisk follows results filed as active; ? = inconclusive; . = no result given. Rows were chosen to be rich in hits. Some 4% of all compounds tested hit in one or more screens of this group.

SMILES	FGF22 binding	E-selectin induc	SIRT5 block	FN deposit inh	rRNA inh HTS	Statin myotox sup	AID977621	AID977628
Cc1ccc(Cl)cc1N1CCN(S(C)(=O)=O)CC1	0	.	-1	.	-35*	-33	.	?
Cc1ccc(Cn2cnc3ccccc32)cc1	0	.	2	.	-25*	3	-13	-0.7
COc1ccc(S(=O)(=O)N(C)C[C@H]2Oc3ccc(NS(C)(=O)=O)cc3CC(=O)N([C@H](C)CO)C[C@H]2C)cc1	0	.	0	.	1	-1	.	.
Nc1ccccc1Nc1ccc([N+](=O)[O-])cc1[N+](=O)[O-]	0	-1	-1	0	-24*	.	-17	-19
Cc1ccc(Nc2nc(C(=O)NCC3CCCO3)cs2)cc1 (stereo not given)	0	2	.	-17	-42*	.	3.5	-3.1
COc1cccc(NC(=O)COc2cccc(-n3cnnn3)c2)c1	1	.	-4	-1	2	.	.	.
CCSc1nc2ccccc2c(=O)n1CCc1ccc(OC)c(OC)c1	0	1	-4	-1	-33*	-15	.	?
Cc1ccc(-c2noc(-c3cccs3)n2)cc1	0	.	-1	.	-8	2	.	.
O=C(CCCOc1ccccc1)NCCc1nc2ccccc2[nH]1	0	2	-3	1	-19*	6	.	6.4
C/C=C/c1ccc([C@H]2[C@@H](CNC(=O)c3ccncc3)N(C(C)=O)[C@H]2CO)cc1	.	0	.	2	-2	-4	.	.
COc1ccccc1-c1nnc(C2CCN(S(=O)(=O)c3ccc([N+](=O)[O-])cc3)CC2)o1	0	.	-4	9	9	7	.	.
O=C(N/N=C/c1cccnc1)c1cc(-c2ccc(Cl)cc2)nc2ccccc12	0	.	-4	11	8	-13	.	.
CS(=O)(=O)c1ccc(Cl)c(NC(=O)CSc2nncn2-c2ccccc2)c1	.	.	-10	-18	-22*	0	-12	-8.3
C[C@@H]1CN([C@H](C)CO)C(=O)c2cc(NS(C)(=O)=O)ccc2O[C@H]1CN(C)Cc1ccc(C(F)(F)F)cc1	1	-3	3	.	-5	-2	.	.
C[C@@H]1CCCCO[C@@H](CN(C)S(=O)(=O)c2ccccc2)[C@H](C)CN([C@@H](C)CO)C(=O)c2cc(NS(=O)(=O)c3cccs3)ccc2O1	0	.	7	-9	-2	.	.	.
COC(=O)c1cc(S(=O)(=O)NCc2ccc3c(c2)OCO3)cn1C	0	.	-4	-12	-13*	4	-4.9	-6.9
COc1ccc2c3c([nH]c2c1)[C@H](CO)N(C(=O)C1CC1)CC31CN(S(C)(=O)=O)C1	0	0	-3	.	3	.	.	.
COc1ccc(OC)c(C=C2CCc3ccccc3C2=O)c1	0	0	-2	2	-25	-10	.	.
O=S(=O)(c1cccc(-c2nc3ccccc3s2)c1)N1CCCC1	0	.	-1	.	-22*	-26	-0.21	?
Cc1noc(C)c1COc1cccc(C(=O)N2CCc3ccccc32)c1	0	2	0	-11	-41*	0	-7.5	-11
O=S(=O)(c1ccc(Cl)cc1)N1CCN=C1SCc1cccc(Cl)c1	0	-1	-2	-3	-23*	.	-5.5	.
CC(=O)N(C)C[C@@H]1Oc2ncc(-c3ccc(F)cc3)cc2C(=O)N([C@H](C)CO)C[C@H]1C	0	0	-6	-2	-3	-12	.	.
